Source: ChEMBL document CHEMBL3232802, “6-Amino-2,4,5-trimethylpyridin-3-ols: a new general synthetic route and antiangiogenic activity” (2014)

Tests used:
Chorioallantoic membrane [1] = assay: Antiangiogenic activity in human A549 cells inoculated chicken chorioallantoic membrane assessed as inhibition of blood vessel formation at 0.1 pmol after 3 days; assay type: functional, Gallus gallus
Outline: (§1)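 A549 lung cancer cells (2 × 10⁶ cells/CAM) in Matrigel inoculated onto CAM instead of VEGF, then compound at varied doses; three days at 37 °C, 55% humidity. Vessel branch points within tumor region counted double-blind by two observers; mean ± S.E.M.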

A549 [2] = assay: Cytotoxicity against human A549 cells inoculated with chicken chorioallantoic membrane assessed as tumor inhibition after 3 days; assay type: functional, cell-based
Outline: (§2)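 A549 cells (2 × 10⁶ cells/CAM) in Matrigel implanted on CAM, then compound at different concentrations; incubated three days at 37 °C, 55% humidity. Tumor mass grown on CAM isolated and weighed; mean ± S.E.M.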

Chorioallantoic membrane [3] = assay: Antiangiogenic activity in chicken chorioallantoic membrane assessed as inhibition of VEGF-induced blood vessel formation at 0.01 nmol […] measured after 3 days; assay type: functional, cell membranes; conditions: Gallus gallus
Chorioallantoic membrane [4] = assay: Antiangiogenic activity in human A549 cells inoculated chicken chorioallantoic membrane assessed as inhibition of blood vessel formation at 1 pmol after 3 days; assay type: functional, Gallus gallus; outline: as §1
A549 [5] = assay: Cytotoxicity against human A549 cells inoculated with chicken chorioallantoic membrane assessed as tumor inhibition at 0.01 pmol after 3 days; assay type: functional; outline: as §2
A549 [6] = assay: Cytotoxicity against human A549 cells inoculated with chicken chorioallantoic membrane assessed as tumor inhibition at 1 pmol after 3 days; assay type: functional; outline: as §2
Chorioallantoic membrane [7] = assay: Antiangiogenic activity in human A549 cells inoculated chicken chorioallantoic membrane assessed as inhibition of blood vessel formation after 3 days; assay type: functional, cell-based; conditions: Gallus gallus; outline: as §1
A549 [8] = assay: Cytotoxicity against human A549 cells inoculated with chicken chorioallantoic membrane assessed as tumor inhibition at 0.1 pmol after 3 days; assay type: functional; outline: as §2
Chorioallantoic membrane [9] = assay: Antiangiogenic activity in chicken chorioallantoic membrane assessed as inhibition of VEGF-induced blood vessel formation treated 30 mins before VEGF addition measured after 3 days; assay type: functional; conditions: Gallus gallus
Chorioallantoic membrane [10] = assay: Antiangiogenic activity in human A549 cells inoculated chicken chorioallantoic membrane assessed as inhibition of blood vessel formation at 0.01 pmol after 3 days; assay type: functional, Gallus gallus; outline: as §1

`Cc1nc(N)c(C)c(C)c1O` was tested, and the “inhibition (INH)” value (Chorioallantoic membrane [1]) was 18%, the inhibition (A549 [2]) was “Dose-dependent effect” and the inhibition (Chorioallantoic membrane [3]) was 80.9%. The “inhibition (INH)” value (Chorioallantoic membrane [4]) was 20.7%, the “inhibition (INH)” value (A549 [5]) was 20.5% and the “inhibition (INH)” value (A549 [6]) was 27.4%. The inhibition (Chorioallantoic membrane [7]) was “Dose-dependent effect”, the “inhibition (INH)” value (A549 [8]) was 25.2% and the ID50 (Chorioallantoic membrane [9]) was 3.2 pg. The inhibition (Chorioallantoic membrane [9]) was “Dose-dependent effect” and the “inhibition (INH)” value (Chorioallantoic membrane [10]) was 16.6%.

Molecule `Cc1nc(Nc2ccc(Br)cc2)c(C)c(C)c1O` has an inhibition (Chorioallantoic membrane [3]) of 61.7%.

With `Cc1nc(Nc2ccccc2C(C)C)c(C)c(C)c1O` the inhibition (Chorioallantoic membrane [3]) was 55.3%.

For `Cc1nc(Nc2ccc([N+](=O)[O-])cc2)c(C)c(C)c1O`, the “inhibition (INH)” value (Chorioallantoic membrane [1]) was 25.6%, the inhibition (A549 [2]) was “Dose-dependent effect” and the inhibition (Chorioallantoic membrane [3]) was 75%. The “inhibition (INH)” value (Chorioallantoic membrane [4]) was 34.5%, the “inhibition (INH)” value (A549 [5]) was 25.3% and the “inhibition (INH)” value (A549 [6]) was 50.1%. The inhibition (Chorioallantoic membrane [7]) was “Dose-dependent effect”, the “inhibition (INH)” value (A549 [8]) was 44.4% and the ID50 (Chorioallantoic membrane [9]) was 4.4 pg. The inhibition (Chorioallantoic membrane [9]) was “Dose-dependent effect” and the “inhibition (INH)” value (Chorioallantoic membrane [10]) was 19.9%.

`Cc1nc(N2CCN(C)CC2)c(C)c(C)c1O` was tested, and the inhibition (Chorioallantoic membrane [3]) was 24.7%.

Molecule `Cc1nc(N2CCCC2)c(C)c(C)c1O` has an inhibition (Chorioallantoic membrane [3]) of 69.5%.

In the case of `Cc1nc(NCCCO)c(C)c(C)c1O`, the inhibition (Chorioallantoic membrane [3]) is reported as 46.3%.

Work on `Cc1nc(NC2CCCCC2)c(C)c(C)c1O` yielded an inhibition (Chorioallantoic membrane [3]) of 36.8%.

Molecule `Cc1nc(N(c2ccccc2)c2ccccc2)c(C)c(C)c1O` has an inhibition (Chorioallantoic membrane [3]) of 65.4%.

`Cc1nc(Nc2ccc3c(c2)OCO3)c(C)c(C)c1O` showed an inhibition (Chorioallantoic membrane [3]) of 62.4%.

In the case of `Cc1nc(NCc2ccccc2)c(C)c(C)c1O`, the inhibition (Chorioallantoic membrane [3]) is reported as 56.7%.

Work on `Cc1nc(N(C)c2ccccn2)c(C)c(C)c1O` yielded an inhibition (Chorioallantoic membrane [3]) of 42.2%.

In the case of `Cc1nc(Nc2ccccc2)c(C)c(C)c1O`, the inhibition (Chorioallantoic membrane [3]) is reported as 69.4%.

`Cc1nc(N2CCOCC2)c(C)c(C)c1O` showed an inhibition (Chorioallantoic membrane [3]) of 59%.

With `Cc1nc(NCCCOc2nc(C)c(O)c(C)c2C)c(C)c(C)c1O` the inhibition (Chorioallantoic membrane [3]) was 67.3%.

For `CCCCCCCCCCCCCCCCNc1nc(C)c(O)c(C)c1C`, the inhibition (Chorioallantoic membrane [3]) was 30.1%.

For `CCCCCCNc1nc(C)c(O)c(C)c1C`, the inhibition (Chorioallantoic membrane [3]) was 53.7%.

`Cc1nc(-n2cccc2)c(C)c(C)c1O` showed an inhibition (Chorioallantoic membrane [3]) of 44%.

In the case of `CN(C)c1ccc(/C=C2\C(=O)Nc3ccccc32)cc1`, the “inhibition (INH)” value (Chorioallantoic membrane [1]) is reported as 25.1%, the inhibition (A549 [2]) is reported as “Dose-dependent effect” and the inhibition (Chorioallantoic membrane [3]) is reported as 70.5%. The “inhibition (INH)” value (Chorioallantoic membrane [4]) was 36.2%, the “inhibition (INH)” value (A549 [5]) was 16.2% and the “inhibition (INH)” value (A549 [6]) was 26.8%. For the same molecule, the inhibition (Chorioallantoic membrane [7]) was “Dose-dependent effect”, the “inhibition (INH)” value (A549 [8]) was 23.4% and the ID50 (Chorioallantoic membrane [9]) was 10.5 pg. The inhibition (Chorioallantoic membrane [9]) was “Dose-dependent effect” and the “inhibition (INH)” value (Chorioallantoic membrane [10]) was 20.8%.
